Reference: ChEMBL document CHEMBL4411269, “Required Immunoproteasome Subunit Inhibition Profile for Anti-Inflammatory Efficacy and Clinical Candidate KZR-616 ((2 S,3 R)- N-(( S)-3-(Cyclopent-1-en-1-yl)-1-(( R)-2-methyloxiran-2-yl)-1-oxopropan-2-yl)-3-hydroxy-3-(4-methoxyphenyl)-2-(( S)-2-(2-morpholinoacetamido)propanamido)propenamide)” (J Med Chem, 2018)
Active and inactive are the calls of the source. The calls are words filed in the database; no cut-off is given here.

Key:
Mus musculus [1] = assay: Antiarthritic activity in type 2 collagen antibody/LPS induced Balb/c mouse assessed as reduction in disease burden at 5 mg/kg, iv followed by dosing repeat on day 6, 8, 11, 13 and 15 and measured until day 18
Mus musculus [2] = assay: In vivo inhibition of proteosome beta 5 in Balb/c mouse kidney at 20 mg/kg, iv followed by dosing repeat on day 6, 8, 11, 13 and 15 and co-treated with 5 mg/kg, iv KZR-504 and measured on 1 hr post last dose; format: functional, organism-based
Method in brief: (§1)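 BALB/c mice dosed iv bolus in 10% sulfobutyl ether−β-cyclodextrin/10 mM sodium citrate pH 3.5; tissues taken 1 h after administration. Splenocytes strained and red cells lysed; kidney frozen, then bead-homogenized. Hypotonic lysate (20 mM Tris pH 8, 5 mM EDTA) at 1 mg/mL (spleen) or 5 mg/mL (kidney) run in the ProCISE active-site ELISA. Background-subtracted, protein-normalized activity relative to vehicle animals; n = 3.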

[3] = target: T1, Proteasome subunit beta type-8 (Homo sapiens) (UniProt P28062); assay: Inhibition of LMP7 in human PBMC at 125 nM by ELISA
T1 sequence (whole entry): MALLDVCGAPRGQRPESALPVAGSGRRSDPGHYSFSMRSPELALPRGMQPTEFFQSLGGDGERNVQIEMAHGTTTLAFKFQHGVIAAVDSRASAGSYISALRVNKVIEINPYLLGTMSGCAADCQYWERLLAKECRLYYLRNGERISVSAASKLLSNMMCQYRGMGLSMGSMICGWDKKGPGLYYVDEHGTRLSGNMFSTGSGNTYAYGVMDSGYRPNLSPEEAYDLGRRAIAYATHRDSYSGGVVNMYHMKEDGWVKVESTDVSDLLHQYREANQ
Method in brief: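 Cryopreserved healthy-donor human PBMC in RPMI 1640 with 5% heat-inactivated FBS, exposed to compound (0.1% DMSO final) for 1 h at 37 °C, 5% CO2, then washed. Subunit-specific active-site occupancy read by ProCISE: biotinylated active-site probe binding, denaturation, streptavidin capture, subunit-specific antibody and HRP chemiluminescence. Signal normalized to protein and expressed relative to DMSO controls.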

PBMC [4] = assay: Cytotoxicity in human PBMC assessed as reduction in cell viability at 125 nM relative to control; format: cell-based; details: 0.125 µM
[5] = target: T2, Proteasome subunit beta type-9 (Homo sapiens) (UniProt P28065); assay: Inhibition of LMP2 in human PBMC at 125 nM by ELISA
T2 sequence (whole entry): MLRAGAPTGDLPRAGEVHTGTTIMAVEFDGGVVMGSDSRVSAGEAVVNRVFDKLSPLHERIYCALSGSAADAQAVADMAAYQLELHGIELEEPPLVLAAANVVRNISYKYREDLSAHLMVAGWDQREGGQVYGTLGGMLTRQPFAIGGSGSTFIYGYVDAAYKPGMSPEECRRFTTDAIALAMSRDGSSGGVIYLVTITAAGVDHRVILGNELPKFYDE

Mus musculus [6] = assay: In vivo inhibition of MECL-1 in Balb/c mouse splenocytes at 20 mg/kg, iv followed by dosing repeat on day 6, 8, 11, 13 and 15 and measured on 1 hr post last dose; format: functional, organism-based
Method in brief: as §1

[7] = Half life in Balb/c mouse at 2 mg/kg, iv; format: ADME, organism-based; details: in vivo
Method in brief: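 Female BALB/c mice aged 7−8 weeks, given 2 mg/kg iv in 25% PEG300/WFI. Cardiac blood taken at 2, 5, 10, 20, 30, 60 and 120 min postdose into sodium heparin and processed to plasma (n = 3/time point). Proteins precipitated with acetonitrile; drug measured by LC−MS/MS. Noncompartmental analysis of mean concentrations at nominal times and target doses.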

Mus musculus [8] = species on record: Mus musculus; assay: Selectivity ratio of IC50 for proteosome beta 5 in mouse A20 cells to IC50 for LMP7 in mouse A20 cells; format: cell-based
Method in brief: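 Mouse A20 B-cell lymphoma cell lysate (1 mg/mL, hypotonic 20 mM Tris pH 8, 5 mM EDTA) treated with serially diluted compound for 1 h at 25 °C. Then 5 μM biotinylated active-site probe for 2 h at 25 °C, guanidine denaturation and streptavidin bead capture. Subunit-specific antibody and HRP chemiluminescence, signal normalized to protein, IC50 from percent activity versus DMSO controls.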

[9] = Toxicity in Balb/c mouse assessed as change in body weight at 20 mg/kg, iv followed by dosing repeat on day 6, 8, 11, 13 and 15 and co-treated with 5 mg/kg, iv KZR-504 and measured until day 18; format: organism-based; details: in vivo
[10] = Toxicity in Balb/c mouse assessed as change in body weight at 20 mg/kg, iv followed by dosing repeat on day 6, 8, 11, 13 and 15 and measured until day 18; format: organism-based; details: in vivo
PBMC [11] = assay: Antiinflammatory activity in human PBMC assessed as reduction in LPS-stimulated TNF-alpha expression at 125 nM preincubated for 1 hr followed by LPS stimulation measured after 24 hrs by ELISA; format: functional, cell-based
Method in brief: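 Cryopreserved healthy-donor PBMC in RPMI 1640 with 5% heat-inactivated FBS, 250 000 cells/well. Compound (0.1% DMSO final) for 1 h at 37 °C, 5% CO2, then 4 washes with medium. Stimulated with 1 μg/mL LPS for 24 h; supernatant TNFα, IL-6 and IL-12/23p40 by electrochemiluminescent immunoassay. Mean level relative to DMSO controls, n = 6.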

Mus musculus [12] = assay: In vivo inhibition of LMP7 in Balb/c mouse splenocytes at 20 mg/kg, iv followed by dosing repeat on day 6, 8, 11, 13 and 15 and co-treated with 5 mg/kg, iv KZR-504 and measured on 1 hr post last dose; format: functional, organism-based
Method in brief: as §1

Mus musculus [13] = assay: Antiarthritic activity in type 2 collagen antibody/LPS induced Balb/c mouse assessed as reduction in disease burden at 20 mg/kg, iv followed by dosing repeat on day 6, 8, 11, 13 and 15 and co-treated with 5 mg/kg, iv KZR-504 and measured until day 18; format: functional, organism-based
Method in brief: (§2)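 CAIA in 7−8 week old female BALB/c mice on breeder chow. Induced with 1.75 mg of a 5-antibody anti-type II collagen cocktail iv on day 0, then 25 μg LPS ip on day 3. Dosed as single iv boluses in 10% (w/v) sulfobutyl ether−β-cyclodextrin/10 mM sodium citrate (pH 3.5); vehicle-treated group included.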

Mus musculus [14] = assay: In vivo inhibition of MECL-1 in Balb/c mouse splenocytes at 20 mg/kg, iv followed by dosing repeat on day 6, 8, 11, 13 and 15 and co-treated with 5 mg/kg, iv KZR-504 and measured on 1 hr post last dose; format: functional, organism-based
Method in brief: as §1

Mus musculus [15] = assay: Antiarthritic activity in type 2 collagen antibody/LPS induced Balb/c mouse assessed as reduction in disease burden at 20 mg/kg, iv followed by dosing repeat on day 6, 8, 11, 13 and 15 and measured until day 18; format: functional, organism-based
Method in brief: as §2

Question: For COc1ccc([C@@H](O)[C@H](NC(=O)[C@H](C)NC(=O)CN2CCOCC2)C(=O)N[C@@H](CC2=CCCC2)C(=O)[C@@]2(C)CO2)cc1 [ZETOMIPZOMIB], which Activity (Mus musculus [1]) is on record?
Answer: Active

Question: Which inhibition (Mus musculus [2]) does the source give for COc1ccc(C[C@H](NC(=O)[C@@H](C)NC(=O)[C@H]2CC[C@H](O)CC2)C(=O)N[C@@H](CC2=CCCC2)C(=O)[C@@]2(C)CO2)cc1 here?
Answer: Active

Question: What about the inhibition [3] of the same compound?
Answer: Active

Question: What about the Activity (PBMC [4]) of the same compound?
Answer: 30%

Question: And the inhibition [5]?
Answer: Active

Question: What about the inhibition (Mus musculus [6]) of the same compound?
Answer: Active

Question: And the half-life [7]?
Answer: < 7 min

Question: What about the Ratio IC50 (Mus musculus [8]) of the same compound?
Answer: 7

Question: And the Activity [9]?
Answer: Non-Toxic

Question: What about the Activity [10] of the same compound?
Answer: Non-Toxic

Question: And the Activity (PBMC [11])?
Answer: inactive

Question: And the inhibition (Mus musculus [12])?
Answer: Active

Question: What about the Activity (Mus musculus [13]) of the same compound?
Answer: Active

Question: What about the inhibition (Mus musculus [14]) of the same compound?
Answer: Active

Question: What about the Activity (Mus musculus [15]) of the same compound?
Answer: inactive
